The source of these data is ChEMBL document CHEMBL1148762, “Lysosome and HER3 (ErbB3) selective anticancer agent kahalalide F: semisynthetic modifications and antifungal lead-exploration studies” (J Med Chem, 2007).

In brackets after ≈: the same amount, converted by molar mass. Activity calls are given as the source filed them. Bounds are passed on as bounds.

The test system of assay [1] is Aspergillus fumigatus. Kind of assay: Antimicrobial activity against Aspergillus fumigatus ATCC 90906. The format is functional, organism-based.
Assay [2] deals with Cryptococcus neoformans. Kind of assay: Antimicrobial activity against Cryptococcus neoformans ATCC 90113. In kind it is functional, organism-based.
Assay [3] concerns Candida albicans. As to the kind of experiment: Antimicrobial activity against Candida albicans ATCC 90028. The format is functional, organism-based.
Assay [4] deals with Mycobacterium intracellulare. As to the kind of experiment: Antimicrobial activity against Mycobacterium intracellular ATCC 23068. In kind it is functional, organism-based.
Assay [5] concerns Leishmania donovani. Kind of assay: Antiparasitic activity against Leishmania donovani. The format is functional, organism-based.
Assay [6] concerns Fusarium proliferatum. As to the kind of experiment: Fungistatic activity against Fusarium proliferatum at 30 uM after 72 hrs by microtiter plate assay. In kind it is functional, organism-based. The procedure, abridged:
(§1)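 Conidia come from 7-day potato dextrose agar cultures, filtered and set photometrically (625 nm) to 3 × 10^5 conidia/mL. They are exposed to compound at 30 µM in 96-well microdilution broth at 24 ± 1 °C under a 12 h photoperiod. After 72 h, 20 µL per well is subcultured on drug-free potato dextrose agar at 28 °C for 3 days. No regrowth is scored fungicidal; regrowth is scored fungistatic.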

Assay [7] concerns Fusarium solani. Kind of assay: Fungicidal activity against Fusarium solani at 30 uM after 72 hrs by microtiter assay. The format is functional, organism-based. The procedure, abridged: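 After 72 h of microtiter broth exposure at 30 µM, 20 µL from each well was plated onto compound-free potato dextrose agar and incubated 3 days at 28 °C. No regrowth was scored fungicidal; regrowth was scored fungistatic.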

Assay [8] relates to Fusarium oxysporum. As to the kind of experiment: Fungistatic activity against Fusarium oxysporum at 30 uM after 72 hrs by microtiter plate assay. The format is functional, organism-based. The procedure, abridged: as §1
Assay [9] concerns Mycobacterium tuberculosis. As to the kind of experiment: Antibacterial activity against Mycobacterium tuberculosis H37Rv at 16 ug/mL by micro plate alamar blue assay. The format is functional. The procedure, abridged: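 M. tuberculosis H37Rv ATCC 27294 grown in BACTEC 12B medium; microplate Alamar blue assay (MABA). Primary screen at a single concentration of 16 µg/mL, read as percent inhibition.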
Background: The colour change of resazurin is a common sign of viable cells or microbes.

Assay [10] concerns Mycobacterium tuberculosis. Kind of assay: Antibacterial activity against Mycobacterium tuberculosis H37Rv by micro plate alamar blue assay. The format is functional.

`C/C=C1\NC(=O)[C@H](Cc2ccccc2)NC(=O)[C@@H](C(C)C)NC(=O)[C@@H]([C@@H](C)CC)NC(=O)[C@H](NC(=O)[C@H](NC(=O)[C@H](CCCNCc2cccs2)NC(=O)[C@H]2CCCN2C(=O)[C@H](NC(=O)[C@@H](NC(=O)[C@@H](NC(=O)[C@H](NC(=O)CCCC(C)C)C(C)C)[C@@H](C)O)C(C)C)C(C)C)[C@@H](C)CC)[C@@H](C)OC(=O)[C@H](C(C)C)NC1=O`: the IC50 stood at 3.22 µM in assay [1]; 1910 nM in assay [2]; 3.81 µM in assay [3]; 12 µM in [4]; 17 µg/mL (≈ 10.8 µM) in assay [5].

Consider `C/C=C1\NC(=O)[C@H](Cc2ccccc2)NC(=O)[C@@H](C(C)C)NC(=O)[C@@H]([C@@H](C)CC)NC(=O)[C@H](NC(=O)[C@H](NC(=O)[C@H](CCCNCCCCCC)NC(=O)[C@H]2CCCN2C(=O)[C@@H](NC(=O)[C@H](NC(=O)[C@H](NC(=O)[C@@H](NC(=O)CCCC(C)C)C(C)C)[C@H](C)O)C(C)C)C(C)C)[C@@H](C)CC)[C@@H](C)OC(=O)[C@H](C(C)C)NC1=O`, for which the outcome in assay [6], in [7] and in assay [8] was Active.

On to `C/C=C1\NC(=O)[C@H](Cc2ccccc2)NC(=O)[C@@H](C(C)C)NC(=O)[C@@H]([C@@H](C)CC)NC(=O)[C@H](NC(=O)[C@H](NC(=O)[C@H](CCCN(CCCCCC)CCCCCC)NC(=O)[C@H]2CCCN2C(=O)[C@H](NC(=O)[C@@H](NC(=O)[C@@H](NC(=O)[C@H](NC(=O)CCCC(C)C)C(C)C)[C@@H](C)O)C(C)C)C(C)C)[C@@H](C)CC)[C@@H](C)OC(=O)[C@H](C(C)C)NC1=O`, for which the MFC in assay [1], in [2] and in [3] was greater than 20 µM each time. Besides, the minimum inhibitory concentration (MIC) is greater than 20 µM in assay [1]; greater than 20 µM in [2]; greater than 20 µM in assay [3]; greater than 20 µM in assay [4]; 9.4 µg/mL (≈ 5.71 µM) in assay [10]. For the same compound, the MBC in [4] is greater than 20 µM. At 16 µg/mL the inhibition in [9] was 91%.

As a reminder, the IC50 is the concentration that inhibits the measured activity by half. Low values mean greater potency in that assay, high ones weaker potency in that assay. The MIC is the lowest concentration that inhibits growth of the organism. As usually defined, the MBC is the smallest concentration meeting the test's criterion for killing. Lower therefore signals greater bactericidal potency. For orientation: inhibition means how much of the control response was suppressed. The low end stands for little suppression, the high end for strong suppression.
